Test results reported in ChEMBL document CHEMBL1212781, “VIM-19, a metallo-beta-lactamase with increased carbapenemase activity from Escherichia coli and Klebsiella pneumoniae” (2010).
≈ marks a conversion by molar mass, not a printed value.

What was measured:
Escherichia coli [1] = experiment: Antimicrobial activity in Escherichia coli DIH-1 expressing beta-lactamase VIM-19 by Etest; assay type: functional
Summary of the method: (§1)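 MICs read by Etest on Mueller-Hinton agar incubated at 37°C. Susceptibility was categorized according to CLSI guidelines. Transconjugants were obtained in E. coli J53 by liquid mating at 37°C, with selection on agar containing amoxicillin (50 μg/ml) and azide (100 μg/ml).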

Klebsiella pneumoniae [2] = experiment: Antimicrobial activity in Klebsiella pneumoniae DIH-2 clinical isolate expressing beta-lactamase VIM-19 by Etest; assay type: functional
Escherichia coli [3] = experiment: microbe, parasite or virus in culture; assay type: functional; details: TOP10
Escherichia coli [4] = experiment: microbe, parasite or virus in culture; assay type: functional; details: TOP10; remark: listed apart in the source
Escherichia coli [5] = experiment: microbe, parasite or virus in culture; assay type: functional; details: TOP10; remark: listed apart in the source
Escherichia coli [6] = experiment: microbe, parasite or virus in culture; assay type: functional; details: TOP10; remark: listed apart in the source
Escherichia coli [7] = experiment: Antimicrobial activity in Escherichia coli J53 transconjugate with Escherichia coli DIH-1 expressing natural plasmid containing beta-lactamase VIM-19; assay type: functional
Summary of the method: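 Transconjugants came from liquid mating-out at 37°C with azide-resistant E. coli J53 as recipient, selected on agar with amoxicillin (50 μg/ml) plus azide (100 μg/ml). MICs were then read by Etest on Mueller-Hinton agar at 37°C and interpreted per CLSI.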

Escherichia coli [8] = experiment: Antimicrobial activity in Escherichia coli TOP10 strain; assay type: functional
Summary of the method: (§2)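 MICs were determined by Etest on Mueller-Hinton agar plates incubated at 37°C. Susceptibility was interpreted according to CLSI guidelines.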

Escherichia coli [9] = experiment: Antimicrobial activity in Escherichia coli J53 strain; assay type: functional; summary of the method: as §2
Escherichia coli [10] = experiment: Antimicrobial activity in Escherichia coli DIH-1 expressing beta-lactamase VIM-19 by Etest in presence of 4 ug/ml Tazobactam; assay type: functional; summary of the method: as §1
Klebsiella pneumoniae [11] = experiment: Antimicrobial activity in Klebsiella pneumoniae DIH-2 clinical isolate expressing beta-lactamase VIM-19 by Etest in presence of 4 ug/ml Tazobactam; assay type: functional; summary of the method: as §1
Escherichia coli [12] = experiment: Antimicrobial activity in Escherichia coli TOP10 hourbouring recombinant plasmid VIM-19 by Etest in presence of 4 ug/ml Tazobactam; assay type: functional
Summary of the method: (§3)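 Recombinant plasmids were carried in the TOP10 cloning host. The N215K variant was made by site-directed mutagenesis using pVIM-1 as PCR template. MIC by Etest on Mueller-Hinton agar at 37°C, with CLSI interpretation.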

Escherichia coli [13] = experiment: Antimicrobial activity in Escherichia coli TOP10 hourbouring recombinant plasmid VIM-4 by Etest in presence of 4 ug/ml Tazobactam; assay type: functional; summary of the method: as §3
Escherichia coli [14] = experiment: Antimicrobial activity in Escherichia coli TOP10 strain harbouring recombinant plasmid VIM-1 by Etest in presence of 4 ug/ml Tazobactam; assay type: functional; summary of the method: as §3
Escherichia coli [15] = experiment: Antimicrobial activity in Escherichia coli TOP10 harbouring recombinant plasmid VIM-1-N215K by Etest in presence of 4 ug/ml Tazobactam; assay type: functional; summary of the method: as §3
Escherichia coli [16] = experiment: Antimicrobial activity in Escherichia coli J53 transconjugate with Escherichia coli DIH-1 expressing natural plasmid containing beta-lactamase VIM-19 in presence of 4 ug/ml Tazobactam; assay type: functional
Summary of the method: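 Transconjugant came from liquid mating-out at 37°C into azide-resistant J53, selected on agar with amoxicillin (50 μg/ml) plus azide (100 μg/ml). MIC by Etest on Mueller-Hinton agar at 37°C, with CLSI interpretation.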

Escherichia coli [17] = experiment: Antimicrobial activity in Escherichia coli TOP10 strain in presence of 4 ug/ml Tazobactam; assay type: functional
Summary of the method: (§4)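 MIC by Etest on Mueller-Hinton agar plates at 37°C, with susceptibility interpreted per CLSI guidelines.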

Escherichia coli [18] = experiment: Antimicrobial activity in Escherichia coli J53 strain in presence of 4 ug/ml Tazobactam; assay type: functional; summary of the method: as §4
[19] = system: CC(C)(O/N=C(\C(=O)N[C@@H]1C(=O)N2C(C(=O)[O-])=C(C[n+]3ccccc3)CS[C@H]12)c1csc(N)n1)C(=O)O; experiment: (§5) Hydrolytic activity of beta-lactamase VIM-1 expressed in Escherichia coli TOP10 by spectrophotometry
[20] = system: CC1(C)S[C@@H]2[C@H](NC(=O)Cc3ccccc3)C(=O)N2[C@H]1C(=O)O; experiment: as §5
[21] = system: CCN1CCN(C(=O)N[C@@H](C(=O)N[C@@H]2C(=O)N3[C@@H]2SC(C)(C)[C@@H]3C(=O)O)c2ccccc2)C(=O)C1=O; experiment: as §5
[22] = system: CO/N=C(\C(=O)N[C@@H]1C(=O)N2C(C(=O)O)=C(COC(C)=O)CS[C@H]12)c1csc(N)n1; experiment: as §5
[23] = system: CO[C@@]1(NC(=O)Cc2cccs2)C(=O)N2C(C(=O)O)=C(COC(N)=O)CS[C@@H]21; experiment: as §5
[24] = system: C[C@@H](O)[C@H]1C(=O)N2C(C(=O)O)=C(S[C@@H]3CN[C@H](C(=O)N(C)C)C3)[C@H](C)[C@H]12; experiment: as §5
[25] = system: CC(C)(O/N=C(\C(=O)N[C@@H]1C(=O)N2C(C(=O)[O-])=C(C[n+]3ccccc3)CS[C@H]12)c1csc(N)n1)C(=O)O; experiment: (§6) Ratio of Kcat to Km for beta-lactamase VIM-1 expressed in Escherichia coli TOP10 by spectrophotometry
[26] = system: CC1(C)S[C@@H]2[C@H](NC(=O)Cc3ccccc3)C(=O)N2[C@H]1C(=O)O; experiment: as §6
[27] = system: CCN1CCN(C(=O)N[C@@H](C(=O)N[C@@H]2C(=O)N3[C@@H]2SC(C)(C)[C@@H]3C(=O)O)c2ccccc2)C(=O)C1=O; experiment: as §6
[28] = system: CO/N=C(\C(=O)N[C@@H]1C(=O)N2C(C(=O)O)=C(COC(C)=O)CS[C@H]12)c1csc(N)n1; experiment: as §6
[29] = system: CO[C@@]1(NC(=O)Cc2cccs2)C(=O)N2C(C(=O)O)=C(COC(N)=O)CS[C@@H]21; experiment: as §6
[30] = system: C[C@@H](O)[C@H]1C(=O)N2C(C(=O)O)=C(S[C@@H]3CN[C@H](C(=O)N(C)C)C3)[C@H](C)[C@H]12; experiment: as §6
[31] = system: CC(C)(O/N=C(\C(=O)N[C@@H]1C(=O)N2C(C(=O)[O-])=C(C[n+]3ccccc3)CS[C@H]12)c1csc(N)n1)C(=O)O; experiment: (§7) Hydrolytic activity of beta-lactamase VIM-19 expressed in Escherichia coli TOP10 by spectrophotometry
Summary of the method: (§8)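 Enzyme came from E. coli TOP10 (pVIM-19) grown overnight at 37°C in Trypticase soy broth with amoxicillin (100 μg/ml) and kanamycin (30 μg/ml). The sonicated, cleared extract was purified on Q-Sepharose with a 0–1 M NaCl gradient, in Bis-Tris then cacodylate pH 6.5 buffers.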

[32] = system: CC1(C)S[C@@H]2[C@H](NC(=O)Cc3ccccc3)C(=O)N2[C@H]1C(=O)O; experiment: as §7; summary of the method: as §8
[33] = system: CCN1CCN(C(=O)N[C@@H](C(=O)N[C@@H]2C(=O)N3[C@@H]2SC(C)(C)[C@@H]3C(=O)O)c2ccccc2)C(=O)C1=O; experiment: as §7; summary of the method: as §8
[34] = system: CO/N=C(\C(=O)N[C@@H]1C(=O)N2C(C(=O)O)=C(COC(C)=O)CS[C@H]12)c1csc(N)n1; experiment: as §7; summary of the method: as §8
[35] = system: CO[C@@]1(NC(=O)Cc2cccs2)C(=O)N2C(C(=O)O)=C(COC(N)=O)CS[C@@H]21; experiment: as §7; summary of the method: as §8
[36] = system: C[C@@H](O)[C@H]1C(=O)N2C(C(=O)O)=C(S[C@@H]3CN[C@H](C(=O)N(C)C)C3)[C@H](C)[C@H]12; experiment: as §7; summary of the method: as §8
[37] = system: C[C@@H](O)[C@H]1C(=O)N2C(C(=O)O)=C(S[C@@H]3CN[C@H](C(=O)Nc4cccc(C(=O)O)c4)C3)[C@H](C)[C@H]12; experiment: as §7; summary of the method: as §8
[38] = system: CC(C)(O/N=C(\C(=O)N[C@@H]1C(=O)N2C(C(=O)[O-])=C(C[n+]3ccccc3)CS[C@H]12)c1csc(N)n1)C(=O)O; experiment: (§9) Ratio of Kcat to Km for beta-lactamase VIM-19 expressed in Escherichia coli TOP10 by spectrophotometry; summary of the method: as §8
[39] = system: CC1(C)S[C@@H]2[C@H](NC(=O)Cc3ccccc3)C(=O)N2[C@H]1C(=O)O; experiment: as §9; summary of the method: as §8
[40] = system: CCN1CCN(C(=O)N[C@@H](C(=O)N[C@@H]2C(=O)N3[C@@H]2SC(C)(C)[C@@H]3C(=O)O)c2ccccc2)C(=O)C1=O; experiment: as §9; summary of the method: as §8
[41] = system: CO/N=C(\C(=O)N[C@@H]1C(=O)N2C(C(=O)O)=C(COC(C)=O)CS[C@H]12)c1csc(N)n1; experiment: as §9; summary of the method: as §8
[42] = system: CO[C@@]1(NC(=O)Cc2cccs2)C(=O)N2C(C(=O)O)=C(COC(N)=O)CS[C@@H]21; experiment: as §9; summary of the method: as §8
[43] = system: C[C@@H](O)[C@H]1C(=O)N2C(C(=O)O)=C(S[C@@H]3CN[C@H](C(=O)N(C)C)C3)[C@H](C)[C@H]12; experiment: as §9; summary of the method: as §8
[44] = system: C[C@@H](O)[C@H]1C(=O)N2C(C(=O)O)=C(S[C@@H]3CN[C@H](C(=O)Nc4cccc(C(=O)O)c4)C3)[C@H](C)[C@H]12; experiment: as §9; summary of the method: as §8

## CCN1CCN(C(=O)N[C@@H](C(=O)N[C@@H]2C(=O)N3[C@@H]2SC(C)(C)[C@@H]3C(=O)O)c2ccccc2)C(=O)C1=O [PIPERACILLIN]
Escherichia coli [1]
  MIC: > 512 mg/L
Klebsiella pneumoniae [2]
  MIC: > 512 mg/L
Escherichia coli [3]
  MIC: 256 mg/L (≈ 495 µM)
Escherichia coli [4]
  MIC: 256 mg/L (≈ 495 µM)
Escherichia coli [5]
  MIC: 256 mg/L (≈ 495 µM)
Escherichia coli [6]
  MIC: 256 mg/L (≈ 495 µM)
Escherichia coli [7]
  MIC: 256 mg/L (≈ 495 µM)
Escherichia coli [8]
  MIC: 1 mg/L (≈ 1.93 µM)
Escherichia coli [9]
  MIC: 1 mg/L (≈ 1.93 µM)
Escherichia coli [10]
  MIC: > 512 mg/L
Klebsiella pneumoniae [11]
  MIC: > 512 mg/L
Escherichia coli [12]
  MIC: 256 mg/L
Escherichia coli [13]
  MIC: 256 mg/L
Escherichia coli [14]
  MIC: 256 mg/L
Escherichia coli [15]
  MIC: 256 mg/L
Escherichia coli [16]
  MIC: 256 mg/L
Escherichia coli [17]
  MIC: 1 mg/L
Escherichia coli [18]
  MIC: 1 mg/L

## CC1(C)S[C@@H]2[C@H](NC(=O)[C@H](C(=O)O)c3ccsc3)C(=O)N2[C@H]1C(=O)O [TICARCILLIN]
Escherichia coli [1]
  MIC: > 512 mg/L
Klebsiella pneumoniae [2]
  MIC: > 512 mg/L
Escherichia coli [3]
  MIC: > 512 mg/L
Escherichia coli [4]
  MIC: > 512 mg/L
Escherichia coli [7]
  MIC: > 512 mg/L
Escherichia coli [8]
  MIC: 4 mg/L (≈ 10.4 µM)
Escherichia coli [9]
  MIC: 4 mg/L (≈ 10.4 µM)

## BlaVIM-1 (Escherichia coli) (from UniProt Q8GDC1)
[19]
  Km: 800 µM
  kcat: 60 s⁻¹
[20]
  Km: 850 µM
[21]
  Km: 3500 µM
[22]
  Km: 250 µM
[23]
  Km: 130 µM
[24]
  Km: 50 µM
[25]
  kcat/Km: 100000 M⁻¹ s⁻¹
[26]
  kcat/Km: 50000 M⁻¹ s⁻¹
[27]
  kcat/Km: 500000 M⁻¹ s⁻¹
[28]
  kcat/Km: 700000 M⁻¹ s⁻¹
[29]
  kcat/Km: 200000 M⁻¹ s⁻¹
[30]
  kcat/Km: 300000 M⁻¹ s⁻¹

## Metallo-beta-lactamase VIM-19 (Escherichia coli) (from UniProt D2D9J0)
[31]
  Km: > 1000 µM
  kcat: > 20 s⁻¹
[32]
  Km: 300 µM
  kcat: 1300 s⁻¹
[33]
  kcat: 860 s⁻¹
[34]
  Km: 30 µM
  kcat: 900 s⁻¹
[35]
  Km: 60 µM
  kcat: 30 s⁻¹
[36]
  Km: 15 µM
[37]
  Km: 200 µM
  kcat: 15 s⁻¹
[38]
  kcat/Km: 20000 M⁻¹ s⁻¹
[39]
  kcat/Km: 5e+06 M⁻¹ s⁻¹
[40]
  kcat/Km: 4e+06 M⁻¹ s⁻¹
[41]
  kcat/Km: 3e+07 M⁻¹ s⁻¹
[42]
  kcat/Km: 500000 M⁻¹ s⁻¹
[43]
  kcat/Km: 2e+06 M⁻¹ s⁻¹
[44]
  kcat/Km: 100000 M⁻¹ s⁻¹
